Reference: publication PMC2797757 (Journal of medicinal chemistry, 2009)
Entries after “also recorded” stand apart in the source; their conditions may differ.

Legend:
tubulin = assay: [3H]Colchicine binding assay; design: species or system bovine; settings: Tubulin 1 μM; [3H]colchicine and inhibitor both 5 μM
[1] = test system: HeLa cervical cancer cells; assay: Cell viability/proliferation assay, HeLa; assay type: cell-based, human; settings: 24 h, control cells = 100%
Summary of the method: (§1)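 Cells grown at 37 °C, 5% CO2, in D-MEM with 10% fetal calf serum, 4 mM glutamine and 2 mM pyruvate; HCT116/chr3 also got 500 μg/mL G418. Seeded at 1 × 10^3 cells/well and treated 24 h later for 24 h from a 10 mM DMSO stock. Vehicle control was 1% DMSO. Tetrazolium reagent added for 4 h at 37 °C, then absorbance read at 492 nm. Quadruplicate, three repeats; results are % of control, mean ± SD.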

[2] = test system: HCT116/chr3 human colon cancer cells; assay: Cell viability/proliferation assay, HCT116/chr3; assay type: cell-based; settings: 24 h, control cells = 100%
Summary of the method: as §1

[3] = test system: HEK, human embryonic kidney 293 cells; assay: Growth inhibition, MTT, HEK; assay type: cell-based; settings: read-out: HEK IC50 ± SD; MTT method; incubation 48 h
[4] = test system: HUVEC: human umbilical vein endothelial cells; assay: Growth inhibition of nontransformed cells, HUVEC; assay type: cell-based; settings: read-out: HUVEC IC50 ± SD
[5] = test system: U937, human leukemic monocyte lymphoma cells; assay: Growth inhibition, MTT, U937; assay type: cell-based; settings: read-out: U937 IC50 ± SD; MTT method; incubation 48 h
[6] = test system: M14, human melanoma cells; assay: Growth inhibition, MTT, M14; assay type: cell-based; settings: read-out: M14 IC50 ± SD; MTT method; incubation 48 h
[7] = test system: A10, rat embryonic aortic smooth muscle cells; assay: Growth inhibition of nontransformed cells, A10; assay type: cell-based; settings: read-out: A10 IC50 ± SD
[8] = test system: HAOSMC: human aortic smooth muscle cells; assay: Growth inhibition of nontransformed cells, HAOSMC; assay type: cell-based; settings: read-out: HAOSMC IC50 ± SD
[9] = test system: PtK2: potorous tridactylis kidney epithelial cells; assay: Growth inhibition of nontransformed cells, PtK2; assay type: cell-based, Potorus tridactylis; settings: read-out: PtK2 IC50 ± SD
[10] = test system: Saccharomyces cerevisiae BY4741 wild type strain; assay: Yeast toxicity protocol; assay type: cell-based; settings: 20 μM, growth recorded after 3 days at 28 °C; for effect on viability/growth of BY4741 strain cells: 18 h incubation; for serial dilution to which cell growth was limited: 10-fold serial cell dilution
Summary of the method: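 S. cerevisiae BY4741 (MATa his3Δ1 leu2Δ0 met15Δ0 ura3Δ0) grown at 28 °C in SD minimal medium with 2% glucose. Exponential cells (5 × 10^6/mL) exposed to 20 μM for 18 h at 28 °C, then centrifuged, washed twice with water and resuspended in SD. Serial 10-fold dilutions incubated overnight at 28 °C, spotted on YPD plates, and growth scored after 3 days at 28 °C.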

[11] = test system: MCF-7 human breast carcinoma cells; assay: Growth of MCF-7 cells; assay type: cell-based; settings: MCF7, 48 h, read-out: MCF-7 IC50 ± SD
HEK cells = assay: Time-lapse microscopy, HEK cell morphology and growth; assay type: cell-based, human; settings: 48 h treatment
M14 cells = assay: Time-lapse microscopy, M14 cell morphology and growth; assay type: cell-based, human; settings: 48 h treatment

(5-Bromo-1H-indol-3-yl)(3,4,5-trimethoxyphenyl)methanone [Compound 25]
inhibition colchicine binding (% ± SD) (tubulin): 45±5%

Methyl 5-Bromo-3-(3,4,5-trimethoxyphenylthio)-1H-indole-2-carboxylate [Compound 27]
% of cell proliferation, HeLa ([1]; 0.5 μM): 53±0.1%
% of cell proliferation, HeLa ([1]; 1 μM): 60±0.1%
% of cell proliferation, HCT116/chr3 ([2]; 0.5 μM): 57±0.9%
% of cell proliferation, HCT116/chr3 ([2]; 1 μM): 62±1.9%
IC50 [3]: 189 ± 5 nM
IC50 [4]: 140 ± 20 nM
inhibition colchicine binding (% ± SD) (tubulin): 75±3%
IC50 [5]: 177 ± 10 nM
IC50 [6]: 155 ± 9 nM
IC50 [7]: 230 ± 100 nM
IC50 [8]: 100 ± 30 nM
IC50 [9]: 280 ± 30 nM

COc1cc(Cn2cccc2C(=O)O)cc(OC)c1OC [Compound 54, 1-(3,4,5-Trimethoxybenzyl)-1H-pyrrole-2-carboxylic acid]
effect on viability/growth of BY4741 strain cells [10]: effectively inhibited growth; also recorded: strongly reduced the viability
serial dilution to which cell growth was limited [10]: first dilution

CCOC(=O)c1[nH]c2ccc(Cl)cc2c1Sc1cc(OC)c(OC)c(OC)c1 [Compound 18]
IC50 [11]: 110 ± 2 nM

Methyl 5-Bromo-3-(3,4,5-trimethoxybenzyl)-1H-indole-2-carboxylate [Compound 29]
% of cell proliferation, HeLa ([1]; 0.5 μM): 52±0.4%
% of cell proliferation, HeLa ([1]; 1 μM): 45±1.6%
% of cell proliferation, HCT116/chr3 ([2]; 0.5 μM): 51±4.6%
% of cell proliferation, HCT116/chr3 ([2]; 1 μM): 51±1.6%
IC50 [3]: 160 ± 5 nM
IC50 [4]: 140 ± 20 nM
inhibition colchicine binding (% ± SD) (tubulin): 59±7%
IC50 [5]: 159 ± 10 nM
IC50 [6]: 120 ± 10 nM
IC50 [7]: 230 ± 100 nM
IC50 [8]: 35 ± 7 nM
IC50 [9]: 270 ± 100 nM
effect on viability/growth of BY4741 strain cells [10]: significant BY4741 inhibition
serial dilution to which cell growth was limited [10]: third dilution

COC(=O)c1[nH]c2ccccc2c1Sc1cc(OC)c(OC)c(OC)c1 [Compound 6]
IC50 [11]: 25 ± 1 nM

COc1cc(Sc2c[nH]c3ccccc23)cc(OC)c1OC [Compound 3]
IC50 [11]: 34 ± 9 nM

COc1cc(Sc2c[nH]c3ccc(Cl)cc23)cc(OC)c1OC [Compound 12]
IC50 [11]: 77 ± 7 nM

Methyl 5-Methoxy-3-(3,4,5-trimethoxybenzoyl)-1H-indole-2-carboxylate [Compound 39]
% of cell proliferation, HeLa ([1]; 0.5 μM): 55±0.7%
% of cell proliferation, HeLa ([1]; 1 μM): 54±0.3%
effect on HEK cell morphology (HEK cells): significant morphologic changes
% of cell proliferation, HCT116/chr3 ([2]; 0.5 μM): 57±3.4%
% of cell proliferation, HCT116/chr3 ([2]; 1 μM): 55±1.2%
IC50 [3]: 140 ± 1 nM
IC50 [4]: 110 ± 60 nM
inhibition colchicine binding (% ± SD) (tubulin): 78±6%
effect on M14 cell morphology (M14 cells): significant morphologic changes
IC50 [5]: 155 ± 10 nM
IC50 [6]: 100 ± 5 nM
IC50 [7]: 95 ± 80 nM
IC50 [8]: 35 ± 7 nM
IC50 [9]: 190 ± 20 nM
effect on viability/growth of BY4741 strain cells [10]: significant inhibitory effects

Ethyl 5-Methoxy-3-(3,4,5-trimethoxybenzyl)-1H-indole-2-carboxylate [Compound 45]
inhibition colchicine binding (% ± SD) (tubulin): 42±4%

Ethyl 5-Bromo-3-(3,4,5-trimethoxybenzyl)-1H-indole-2-carboxylate [Compound 32]
inhibition colchicine binding (% ± SD) (tubulin): 53±4%

methyl 5-methoxy-3-(3,4,5-trimethoxyphenylthio)-1H-indole-2-carboxylate [Compound 36]
effect on viability/growth of BY4741 strain cells [10]: significant inhibitory effects

Ethyl 5-Bromo-3-(3,4,5-trimethoxybenzoyl)-1H-indole-2-carboxylate [Compound 31]
inhibition colchicine binding (% ± SD) (tubulin): 58±2%

Ethyl 5-Methoxy-3-(3,4,5-trimethoxybenzoyl)-1H-indole-2-carboxylate [Compound 43]
inhibition colchicine binding (% ± SD) (tubulin): 49±4%

Methyl 5-Bromo-3-(3,4,5-trimethoxybenzoyl)-1H-indole-2-carboxylate [Compound 28]
% of cell proliferation, HeLa ([1]; 0.5 μM): 41±1.1%
% of cell proliferation, HeLa ([1]; 1 μM): 47±0.4%
% of cell proliferation, HCT116/chr3 ([2]; 0.5 μM): 59±0.2%
% of cell proliferation, HCT116/chr3 ([2]; 1 μM): 66±3.5%
IC50 [3]: 131 ± 3 nM
IC50 [4]: 150 nM
inhibition colchicine binding (% ± SD) (tubulin): 67±4%
IC50 [5]: 191 ± 7 nM
IC50 [7]: 280 ± 40 nM
IC50 [8]: 55 ± 40 nM
IC50 [9]: 110 ± 60 nM

(5-Methoxy-1H-indol-3-yl)-(3,4,5-trimethoxyphenyl)methanone [Compound 34]
inhibition colchicine binding (% ± SD) (tubulin): 32±7%

Methyl 5-Methoxy-3-(3,4,5-trimethoxybenzyl)-1H-indole-2-carboxylate [Compound 41]
% of cell proliferation, HeLa ([1]; 0.5 μM): 52±0.7%
% of cell proliferation, HeLa ([1]; 1 μM): 51±0.2%
effect on HEK cell morphology (HEK cells): significant morphologic changes
% of cell proliferation, HCT116/chr3 ([2]; 0.5 μM): 69±6.7%
% of cell proliferation, HCT116/chr3 ([2]; 1 μM): 69±0.3%
IC50 [3]: 181 ± 3 nM
IC50 [4]: 170 ± 50 nM
inhibition colchicine binding (% ± SD) (tubulin): 59±1%
effect on M14 cell morphology (M14 cells): significant morphologic changes
IC50 [5]: 189 ± 5 nM
IC50 [6]: 137 ± 5 nM
IC50 [7]: 130 ± 100 nM
IC50 [8]: 70 ± 10 nM
IC50 [9]: 190 ± 200 nM

Ethyl 5-Bromo-3-(3,4,5-trimethoxyphenylthio)-1H-indole-2-carboxylate [Compound 30]
inhibition colchicine binding (% ± SD) (tubulin): 62±7%
